The text below walks through data of ChEMBL document CHEMBL1949554, “Peptidomimetics containing a vinyl ketone warhead as falcipain-2 inhibitors” (Eur J Med Chem, 2011).

Activity calls are given as the source filed them. No cut-off for these calls is given here. A value given as a limit tells only on which side of the number the result lay.

Assay [1] concerns the target Cathepsin B (Homo sapiens, UniProt P07858). The experiment in a line: Inhibition of human cathepsin-B using Cbz-Phe-Arg-AMC as substrate by spectrofluorometer analysis.
Assay [2] has as its target T1, Procathepsin L (Homo sapiens, UniProt P07711). The assay can be described thus: Inhibition of human cathepsin L using Cbz-Phe-Arg-AMC as substrate by spectrofluorometer analysis.
Target sequence in this assay (P07711 whole entry): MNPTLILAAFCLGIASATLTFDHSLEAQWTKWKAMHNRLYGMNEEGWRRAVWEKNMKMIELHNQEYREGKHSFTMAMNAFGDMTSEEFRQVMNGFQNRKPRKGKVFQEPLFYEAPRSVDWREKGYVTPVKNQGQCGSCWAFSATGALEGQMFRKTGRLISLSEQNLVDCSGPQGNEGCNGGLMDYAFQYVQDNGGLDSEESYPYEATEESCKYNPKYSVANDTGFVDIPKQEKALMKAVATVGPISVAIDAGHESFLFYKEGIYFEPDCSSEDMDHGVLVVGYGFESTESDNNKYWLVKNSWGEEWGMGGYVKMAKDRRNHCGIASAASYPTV
Assay [3] in a line: Inhibition of Plasmodium falciparum Falcipain 2 using Cbz-Phe-Arg-AMC as substrate after 15 mins by spectrofluorometer analysis. A digest of the protocol:
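Continuous progress-curve assay in 50 mM sodium acetate pH 5.5 with 10 mM DTT, Cbz-Phe-Arg-AMC as substrate, inhibitors from DMSO stocks. AMC release read (ex 365, em 460 nm) for 15 min at room temperature. kobs from the fit F = A(1−exp(−kobs·t)) + B. Hyperbolic kobs vs [I] gave kinac and KI; linear plots gave k2nd = kobs/[I]. At least two independent runs, each in duplicate.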

Assay [4] addresses T1, Procathepsin L. Particulars: 5 to 50 uM.
Target sequence in this assay (P07711 114-333 limits assumed): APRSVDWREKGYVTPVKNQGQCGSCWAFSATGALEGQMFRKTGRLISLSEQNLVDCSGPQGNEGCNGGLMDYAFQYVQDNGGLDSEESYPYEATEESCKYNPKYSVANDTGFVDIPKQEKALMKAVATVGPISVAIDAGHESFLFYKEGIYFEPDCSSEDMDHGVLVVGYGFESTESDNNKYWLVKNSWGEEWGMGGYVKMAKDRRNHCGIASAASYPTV
The test system of assay [5] is Plasmodium falciparum. The experiment in a line: Antiplasmodial activity against Plasmodium falciparum FCBR. The assay is classed as functional, organism-based. Particulars: FCBR/Columbia.
For assay [6], the system named is Plasmodium falciparum. The assay can be described thus: Inhibition of Plasmodium falciparum Falcipain 2 using Cbz-Phe-Arg-AMC as substrate at 100 uM after 15 mins by spectrofluorometer analysis. An outline of the steps: (§1)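 Single-concentration screen at 100 and 30 inhibitor concentration, with an equal amount of DMSO as negative control and E-64 as positive control. AMC release from Cbz-Phe-Arg-AMC was followed fluorimetrically (ex 365, em 460 nm) as continuous increase in fluorescence. Percent inhibition is relative to DMSO. At least two independent measurements, each in duplicate.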

The test system of assay [7] is Plasmodium falciparum. The experiment in a line: Inhibition of Plasmodium falciparum Falcipain 2 using Cbz-Phe-Arg-AMC as substrate at 30 uM after 15 mins by spectrofluorometer analysis. A digest of the protocol: as §1

On to `CC(=O)/C=C/CNC(=O)CN1C(=O)[C@@H](CNCC(C)C)N=C(c2ccccc2)c2ccccc21`, for which the Ki in assay [1] was over 100 µM; in assay [2] (read-out: Ki), over 140 µM; in assay [3] it was over 100 µM.

With `CC(=O)/C=C/CNC(=O)CN1C(=O)[C@@H](CN2CCOCC2)N=C(c2ccccc2)c2ccccc21`, the Ki in assay [1] was over 100 µM.

With `CC(=O)/C=C/CNC(=O)CN1C(=O)[C@@H](COC(=O)Nc2ccc(Cl)cc2C(F)(F)F)N=C(c2ccccc2)c2ccccc21`, the Ki in assay [2] (read-out: Ki(app)) was 8.6 µM. Besides, the inhibition entry in assay [4] was “tde”.

As to `CC(=O)/C=C/CNC(=O)CN1C(=O)[C@@H](COC(=O)Nc2ccc(Cl)cc2C(F)(F)F)N=C(C)c2ccccc21`, the Ki in assay [2] (read-out: Ki) was 82 µM. For the same compound, the IC50 in assay [5] is over 100 µM.

On to `CC(=O)/C=C/CNC(=O)CN1C(=O)[C@@H](CN2CCCCC2)N=C(c2ccccc2)c2ccccc21`, for which the Ki in assay [1] and in assay [2] (read-out: Ki) was over 100 µM each time. This compound also showed an inhibition in assay [6] of 80%. Besides, in assay [7], the inhibition entry was “inactive”.
